Activity calls are given as the source filed them. The rule behind the calls is not given here.
Experiments:
HCT-116 = experiment: Cytotoxicity against human HCT116 cells after 48 hrs by MTT assay; assay type: functional, cell-based; settings: HCT-116, 48 h
Method in brief: (§1)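 All three human tumour lines were screened in parallel by MTT colorimetric viability assay, with sorafenib as positive control. Antiproliferative potency was expressed as IC50.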

MDA-MB-231 = experiment: Cytotoxicity against human MDA-MB-231 cells after 48 hrs by MTT assay; assay type: functional, cell-based; settings: MDA-MB-231, 48 h; method in brief: as §1
PC-3 = experiment: Cytotoxicity against human PC3 cells after 48 hrs by MTT assay; assay type: functional, cell-based; settings: PC-3, 48 h; method in brief: as §1
Aorta = experiment: Antiangiogenic activity in Sprague-Dawley rat aortic ring assessed as inhibition of blood vessel formation at 0.1 uM after 6 days by inverted microscopic analysis; assay type: functional, tissue-based
Method in brief: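 Sprague-Dawley rat aortic segments were embedded in wells coated with growth factor-reduced Matrigel. They were cultured for 6 d with or without compound, and untreated wells served as control. Microvessel sprouting from the segments was scored.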

## CNC(=O)c1cc(Oc2cccc(NC(=S)Nc3ccc(Cl)cc3)c2)ccn1
HCT-116
  IC50: 39.4 µM
MDA-MB-231
  IC50: > 100 µM
PC-3
  IC50: 24.1 µM

## O=C(c1cc(Oc2cccc(NC(=S)Nc3cccc(C(F)(F)F)c3)c2)ccn1)N1CCCC1
HCT-116
  IC50: 19.2 µM
MDA-MB-231
  IC50: 35.4 µM
PC-3
  IC50: 27 µM

## O=C(NC1CCCCC1)c1cc(Oc2cccc(NC(=S)Nc3ccc(F)c(F)c3)c2)ccn1
HCT-116
  IC50: 8.9 µM
Aorta
  inhibition: Active
MDA-MB-231
  IC50: > 100 µM
PC-3
  IC50: 8.1 µM

## O=C(NC1CCCCC1)c1cc(Oc2cccc(NC(=S)Nc3cccc(C(F)(F)F)c3)c2)ccn1
HCT-116
  IC50: 8.4 µM
MDA-MB-231
  IC50: > 100 µM
PC-3
  IC50: 16.8 µM

## CC(C)NC(=O)c1cc(Oc2cccc(NC(=S)Nc3ccc(Cl)cc3)c2)ccn1
HCT-116
  IC50: 22.1 µM
MDA-MB-231
  IC50: 87.5 µM
PC-3
  IC50: 21.2 µM

## CNC(=O)c1cc(Oc2cccc(NC(=S)Nc3cccc(C(F)(F)F)c3)c2)ccn1
HCT-116
  IC50: 25.3 µM
MDA-MB-231
  IC50: > 100 µM
PC-3
  IC50: 24.5 µM

## CCNC(=O)c1cc(Oc2cccc(NC(=S)Nc3cccc(C(F)(F)F)c3)c2)ccn1
HCT-116
  IC50: 19.4 µM
MDA-MB-231
  IC50: 53.1 µM
PC-3
  IC50: 18.3 µM

## O=C(NC1CC1)c1cc(Oc2cccc(NC(=S)Nc3cccc(C(F)(F)F)c3)c2)ccn1
HCT-116
  IC50: 20.2 µM
MDA-MB-231
  IC50: 34.8 µM
PC-3
  IC50: 22.1 µM

## CNC(=O)c1cc(Oc2cccc(NC(=S)Nc3ccc(Cl)c(C(F)(F)F)c3)c2)ccn1
HCT-116
  IC50: 15.1 µM
MDA-MB-231
  IC50: 35.7 µM
PC-3
  IC50: 16.1 µM

## O=C(c1cc(Oc2cccc(NC(=S)Nc3ccc(OC(F)(F)F)cc3)c2)ccn1)N1CCCC1
HCT-116
  IC50: 17.8 µM
MDA-MB-231
  IC50: 37.8 µM
PC-3
  IC50: 34.1 µM

## CNC(=O)c1cc(Oc2cccc(NC(=S)Nc3ccc(F)c(F)c3)c2)ccn1
HCT-116
  IC50: 30.3 µM
MDA-MB-231
  IC50: > 100 µM
PC-3
  IC50: 33.1 µM

## O=C(NC1CC1)c1cc(Oc2cccc(NC(=S)Nc3ccc(Cl)c(C(F)(F)F)c3)c2)ccn1
HCT-116
  IC50: 9.3 µM
MDA-MB-231
  IC50: 21.2 µM
PC-3
  IC50: 6.8 µM

## CCNC(=O)c1cc(Oc2cccc(NC(=S)Nc3ccc(Cl)c(C(F)(F)F)c3)c2)ccn1
HCT-116
  IC50: 6.9 µM
Aorta
  inhibition: Active
MDA-MB-231
  IC50: 22.1 µM
PC-3
  IC50: 8.5 µM

## CCNC(=O)c1cc(Oc2cccc(NC(=S)Nc3ccc(F)c(F)c3)c2)ccn1
HCT-116
  IC50: 30.3 µM
MDA-MB-231
  IC50: > 100 µM
PC-3
  IC50: 26.3 µM

## O=C(c1cc(Oc2cccc(NC(=S)Nc3ccc(F)c(F)c3)c2)ccn1)N1CCCC1
HCT-116
  IC50: 52 µM
MDA-MB-231
  IC50: > 100 µM
PC-3
  IC50: 45.6 µM

## O=C(NC1CCCCC1)c1cc(Oc2cccc(NC(=S)Nc3ccc(Cl)c(C(F)(F)F)c3)c2)ccn1
HCT-116
  IC50: 2.8 µM
Aorta
  inhibition: Active
MDA-MB-231
  IC50: 34.2 µM
PC-3
  IC50: 2.2 µM

## CNC(=O)c1cc(Oc2ccc(NC(=O)Nc3ccc(Cl)c(C(F)(F)F)c3)cc2)ccn1 [SORAFENIB]
Aorta
  inhibition: Active
PC-3
  IC50: 6.8 µM

## CNC(=O)c1cc(Oc2cccc(NC(=S)Nc3ccc(OC(F)(F)F)cc3)c2)ccn1
HCT-116
  IC50: 33.8 µM
MDA-MB-231
  IC50: > 100 µM
PC-3
  IC50: 34.7 µM

## O=C(c1cc(Oc2cccc(NC(=S)Nc3ccc(Cl)c(C(F)(F)F)c3)c2)ccn1)N1CCCC1
HCT-116
  IC50: 22.4 µM
MDA-MB-231
  IC50: 40.2 µM
PC-3
  IC50: 12.1 µM

## O=C(NCc1ccccc1)c1cc(Oc2cccc(NC(=S)Nc3cccc(C(F)(F)F)c3)c2)ccn1
HCT-116
  IC50: 7.5 µM
MDA-MB-231
  IC50: 75 µM
PC-3
  IC50: 11 µM

## CC(C)NC(=O)c1cc(Oc2cccc(NC(=S)Nc3ccc(OC(F)(F)F)cc3)c2)ccn1
HCT-116
  IC50: 18.1 µM
MDA-MB-231
  IC50: > 100 µM
PC-3
  IC50: 11.8 µM

## O=C(NCc1ccccc1)c1cc(Oc2cccc(NC(=S)Nc3ccc(Cl)cc3)c2)ccn1
HCT-116
  IC50: 16.5 µM
MDA-MB-231
  IC50: > 100 µM
PC-3
  IC50: 15.8 µM

## O=C(NCc1ccccc1)c1cc(Oc2cccc(NC(=S)Nc3ccc(OC(F)(F)F)cc3)c2)ccn1
HCT-116
  IC50: 7.4 µM
MDA-MB-231
  IC50: > 100 µM
PC-3
  IC50: 6.8 µM

## CNC(=O)c1cc(Oc2cccc(NC(=S)Nc3ccc(Cl)cc3Cl)c2)ccn1
HCT-116
  IC50: 41.2 µM
MDA-MB-231
  IC50: > 100 µM
PC-3
  IC50: 37.8 µM

Source: ChEMBL document CHEMBL2157976, “Design, synthesis and biological activities of sorafenib derivatives as antitumor agents” (Bioorg Med Chem Lett, 2012)
